Experimental findings from ChEMBL document CHEMBL1138509, “Synthesis and biological activities of topoisomerase I inhibitors, 6-arylmethylamino analogues of edotecarin” (J Med Chem, 2009) are described below.

The subject of one data set is DLD-1. In words: Cytotoxicity against human DLD1 cells after 72 hrs. It is filed as functional, cell-based. Conditions: DLD-1, 72 h.
Data set [1] can be described thus: Safety margin, ratio of LD10 for nude mouse to GID75 for human MX1 cells. It is filed as toxicity, cell-based. In short, it runs like this: (§1)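 Nude mice carried MKN-45 or MX-1 tumours implanted subcutaneously in a side flank. Compounds were given iv, either five times/week or twice/week for two consecutive weeks. The twice/week arm started once tumours reached 0.2 cm³ or larger. GID75 is the approximate dose giving 75% tumour growth inhibition, and LD10 is the approximate 10% lethal dose at that schedule. Safety margin = LD10/GID75.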

The subject of data set [2] is Mus musculus. Put plainly: Toxicity in human MX1 cells xenografted iv dosed nude mouse. It is filed as organism-based. Conditions: in vivo. In short, it runs like this: (§2)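 Toxicity was taken as LD10, the approximate dose lethal to 10% of nude mice at the treatment schedule. Mice bore subcutaneous side-flank MKN-45 or MX-1 xenografts and received iv dosing, either five times/week or twice/week for two consecutive weeks.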
For orientation: In xenograft studies the graft and the host belong to different species.

Data set [3] deals with MKN-45. Put plainly: Cytotoxicity against human MKN45 cells after 72 hrs. It is filed as functional, cell-based. The conditions noted are these: MKN-45, 72 h. In short, it runs like this: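 MKN-45 human stomach cancer cells were incubated with compound for 72 h. Cytotoxicity was measured by the colorimetric tetrazolium-formazan method and by sulforhodamine B dye staining.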

For another data set, the system named is MX1. In words: Antitumor activity in human MX1 cells xenografted iv dosed nude mouse assessed as tumor growth inhibition administered 5 times per week for 2 weeks at tumor growth of >= 0.2 cm2. It is filed as functional. In short, it runs like this:
(§3)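 Human MKN-45 (stomach) or MX-1 (breast) cells implanted subcutaneously into a side flank of nude mice. Compound given iv five times/week. GID₇₅ is the approximate dose giving 75% growth inhibition. LD₁₀ is the approximate 10% lethal dose at that schedule. Safety margin is LD₁₀/GID₇₅.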

A short description of data set [4]: Safety margin, ratio of LD10 for nude mouse to GID75 for human MKN45 cells. The class given is toxicity, cell-based. The conditions noted are these: mkn-45. The method, boiled down:
as §1

The subject of data set [5] is MKN-45. Put plainly: Antitumor activity in human MKN45 cells xenografted iv dosed nude mouse assessed as tumor growth inhibition administered 5 times per week for 2 weeks at tumor growth of >= 0.2 cm2. The class given is functional. The method, boiled down:
as §3

The target of a further data set is T1, DNA topoisomerase 1 (Homo sapiens, UniProt P11387).
T1 sequence (P11387 whole entry): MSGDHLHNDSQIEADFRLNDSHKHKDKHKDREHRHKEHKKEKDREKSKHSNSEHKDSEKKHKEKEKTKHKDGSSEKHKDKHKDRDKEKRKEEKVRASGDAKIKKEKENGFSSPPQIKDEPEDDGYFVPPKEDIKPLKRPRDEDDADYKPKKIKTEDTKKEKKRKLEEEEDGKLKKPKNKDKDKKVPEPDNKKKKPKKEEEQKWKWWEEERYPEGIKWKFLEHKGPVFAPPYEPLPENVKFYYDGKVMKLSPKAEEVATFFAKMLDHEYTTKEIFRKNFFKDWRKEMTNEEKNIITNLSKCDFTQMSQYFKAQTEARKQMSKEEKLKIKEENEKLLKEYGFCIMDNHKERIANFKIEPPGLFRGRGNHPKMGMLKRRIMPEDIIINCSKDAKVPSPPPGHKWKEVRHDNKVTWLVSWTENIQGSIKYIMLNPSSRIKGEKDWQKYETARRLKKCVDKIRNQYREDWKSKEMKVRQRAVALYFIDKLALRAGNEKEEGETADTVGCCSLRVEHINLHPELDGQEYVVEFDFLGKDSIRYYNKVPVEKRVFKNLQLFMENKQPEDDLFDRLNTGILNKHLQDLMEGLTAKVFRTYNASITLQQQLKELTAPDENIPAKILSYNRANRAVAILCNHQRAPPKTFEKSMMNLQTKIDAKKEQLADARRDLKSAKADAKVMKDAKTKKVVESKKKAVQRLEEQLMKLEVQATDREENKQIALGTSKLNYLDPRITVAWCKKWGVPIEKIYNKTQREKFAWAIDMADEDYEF
In words: Inhibition of human DNA topoisomerase 1-mediated DNA cleavage assessed as relaxation of supercoiled pBR322 plasmid DNA after 15 mins by densitometer.

Data set [6] concerns the target Epidermal growth factor receptor (Homo sapiens, UniProt P00533). Put plainly: Inhibition of EGFR. In short, it runs like this: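 Kinase-inhibition assay against EGF receptor kinase, with Poly(Glu4Tyr1) as substrate.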
The subject of the next data set is P388/S. Put plainly: Cytotoxicity against mouse P388/S cells after 72 hrs by colorimetric tetrazolium-formazan method. The class given is functional, cell-based. In short, it runs like this: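 Murine leukaemia P388 cells were exposed to compound for 72 h. Viability was read by the colorimetric tetrazolium-formazan method.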
Data set [7] is described as follows: Inhibition of PKC. In short, it runs like this:
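Protein kinase C inhibition assay, with Histone II-As as substrate.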

Data set [8] relates to Mus musculus. In words: Toxicity in human MKN45 cells xenografted iv dosed nude mouse. It is filed as organism-based, MKN-45. The conditions noted are these: in vivo. The method, boiled down:
as §2

Sequence of Epidermal growth factor receptor (P00533 whole entry): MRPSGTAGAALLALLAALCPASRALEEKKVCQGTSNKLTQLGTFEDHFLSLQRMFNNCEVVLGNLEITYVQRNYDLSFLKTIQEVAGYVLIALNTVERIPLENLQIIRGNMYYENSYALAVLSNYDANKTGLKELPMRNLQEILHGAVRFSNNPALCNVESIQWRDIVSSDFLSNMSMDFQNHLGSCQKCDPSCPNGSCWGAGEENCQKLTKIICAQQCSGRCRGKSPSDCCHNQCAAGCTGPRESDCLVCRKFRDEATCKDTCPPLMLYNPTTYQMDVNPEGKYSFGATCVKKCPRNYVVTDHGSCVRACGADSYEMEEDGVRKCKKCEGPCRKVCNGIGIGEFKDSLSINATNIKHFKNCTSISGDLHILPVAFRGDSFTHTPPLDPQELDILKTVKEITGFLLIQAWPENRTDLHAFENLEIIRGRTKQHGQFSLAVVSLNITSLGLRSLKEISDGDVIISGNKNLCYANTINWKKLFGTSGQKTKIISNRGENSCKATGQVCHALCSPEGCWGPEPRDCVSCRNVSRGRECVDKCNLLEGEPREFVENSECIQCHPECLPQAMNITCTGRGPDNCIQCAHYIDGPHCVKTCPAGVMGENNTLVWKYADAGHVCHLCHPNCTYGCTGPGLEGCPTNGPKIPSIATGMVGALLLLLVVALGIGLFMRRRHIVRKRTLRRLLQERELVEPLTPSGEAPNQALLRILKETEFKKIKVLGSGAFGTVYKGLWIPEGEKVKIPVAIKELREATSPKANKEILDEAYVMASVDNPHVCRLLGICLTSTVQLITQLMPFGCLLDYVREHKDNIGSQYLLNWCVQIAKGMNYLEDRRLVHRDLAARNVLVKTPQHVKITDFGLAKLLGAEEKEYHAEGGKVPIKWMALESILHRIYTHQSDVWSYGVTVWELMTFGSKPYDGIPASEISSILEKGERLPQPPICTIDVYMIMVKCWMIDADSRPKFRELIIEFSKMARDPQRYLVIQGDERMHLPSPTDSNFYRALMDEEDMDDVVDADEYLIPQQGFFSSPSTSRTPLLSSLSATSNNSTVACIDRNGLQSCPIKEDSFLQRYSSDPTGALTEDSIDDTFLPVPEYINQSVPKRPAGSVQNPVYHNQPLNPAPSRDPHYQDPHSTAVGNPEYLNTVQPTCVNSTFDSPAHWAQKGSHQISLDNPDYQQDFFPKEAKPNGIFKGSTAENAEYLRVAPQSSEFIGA

As for `O=C1c2c(c3c4ccc(O)cc4n([C@@H]4O[C@H](CO)[C@@H](O)[C@H](O)[C@H]4O)c3c3[nH]c4cc(O)ccc4c23)C(=O)N1NC(CO)CO` [EDOTECARIN], the IC50 (usually the concentration needed to halve the response being measured) in the data set with DLD-1 was 70 nM; with MKN-45 [3], 4.8 nM; in [6], above 200000 nM; in the data set on P388/S, 1.5 nM; in [7], 18000 nM. The selectivity ratio in data set [1] is above 13; in data set [4], above 36. For the same compound, the LD10 in the data set with Mus musculus [2] is listed as above 2000 mg/m2; in the data set with Mus musculus [8], above 1600 mg/m2. For the same compound, the values for the GID75 with MX1 and in the data set on MKN-45 [5] were 160 mg/m2 and 45 mg/m2, respectively. Besides, at DNA topoisomerase 1, the EC50 (commonly the concentration giving half of the maximal effect) came to 51 nM.
